Assay results published in ChEMBL document CHEMBL1148356, “Synthesis and biological evaluation of 3-heterocyclyl-7,8,9,10-tetrahydro-(7,10-ethano)-1,2,4-triazolo[3,4-a]phthalazines and analogues as subtype-selective inverse agonists for the GABA(A)alpha5 benzodiazepine binding site” (J Med Chem, 2004).
Active and inactive are the calls of the source. The rule behind the calls is not given here.

Experiments:
[1] = target: T1, GABA-A receptor; alpha-1/beta-3/gamma-2 (Homo sapiens) (UniProt P14867+P18507+P28472); assay: Percent change in electrophysiological response in Xenopus oocytes expressing Alpha1-beta3-gamma2 GABA-A receptor; assay type: functional, cell-based; conditions: Oocyte
Outline: (§1)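 Two-electrode voltage clamp on Xenopus oocytes injected with human GABA-A subunit cDNAs, 24-72 h expression, perfused with modified Barth's medium at pH 7.5, clamped between -40 and -70 mV. The GABA EC20 was titrated against a 3 mM GABA maximum. […] Result is % change of control current, mean ± SE of ≥4 oocytes.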

[2] = target: T2, GABA-A receptor; alpha-1/beta-3/gamma-2 (Homo sapiens, UniProt P14867+P18507+P28472); assay: Binding affinity towards human alpha-1-beta-3-gamma-2 GABA-A receptor using [3H]Ro-151788 expressed in L(tk-) cells; assay type: cell-based
T2 sequence (P14867 whole entry): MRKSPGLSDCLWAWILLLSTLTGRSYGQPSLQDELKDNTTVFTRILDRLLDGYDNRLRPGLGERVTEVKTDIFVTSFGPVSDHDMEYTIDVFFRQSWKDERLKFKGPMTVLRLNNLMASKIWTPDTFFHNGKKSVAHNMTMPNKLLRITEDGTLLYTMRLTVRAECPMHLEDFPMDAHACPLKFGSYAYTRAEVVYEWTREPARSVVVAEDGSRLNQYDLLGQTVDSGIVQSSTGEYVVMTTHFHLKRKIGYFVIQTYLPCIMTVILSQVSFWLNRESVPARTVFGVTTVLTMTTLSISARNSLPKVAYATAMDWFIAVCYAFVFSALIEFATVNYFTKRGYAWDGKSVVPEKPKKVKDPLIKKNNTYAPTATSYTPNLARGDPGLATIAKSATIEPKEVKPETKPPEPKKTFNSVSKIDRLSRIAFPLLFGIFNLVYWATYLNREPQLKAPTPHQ
T2 sequence (P18507 whole entry): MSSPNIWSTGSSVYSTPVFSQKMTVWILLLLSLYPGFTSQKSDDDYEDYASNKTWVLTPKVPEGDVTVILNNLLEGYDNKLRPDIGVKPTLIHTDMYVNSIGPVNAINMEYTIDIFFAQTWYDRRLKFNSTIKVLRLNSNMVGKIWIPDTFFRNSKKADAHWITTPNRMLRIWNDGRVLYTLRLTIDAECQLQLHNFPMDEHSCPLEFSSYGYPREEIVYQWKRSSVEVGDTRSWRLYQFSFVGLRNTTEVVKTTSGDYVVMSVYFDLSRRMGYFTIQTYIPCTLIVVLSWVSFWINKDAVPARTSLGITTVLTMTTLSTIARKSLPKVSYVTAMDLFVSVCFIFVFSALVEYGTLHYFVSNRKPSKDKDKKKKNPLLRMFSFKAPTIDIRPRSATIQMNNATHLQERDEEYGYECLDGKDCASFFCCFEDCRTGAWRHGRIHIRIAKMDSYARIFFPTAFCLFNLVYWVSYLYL
T2 sequence (P28472 whole entry): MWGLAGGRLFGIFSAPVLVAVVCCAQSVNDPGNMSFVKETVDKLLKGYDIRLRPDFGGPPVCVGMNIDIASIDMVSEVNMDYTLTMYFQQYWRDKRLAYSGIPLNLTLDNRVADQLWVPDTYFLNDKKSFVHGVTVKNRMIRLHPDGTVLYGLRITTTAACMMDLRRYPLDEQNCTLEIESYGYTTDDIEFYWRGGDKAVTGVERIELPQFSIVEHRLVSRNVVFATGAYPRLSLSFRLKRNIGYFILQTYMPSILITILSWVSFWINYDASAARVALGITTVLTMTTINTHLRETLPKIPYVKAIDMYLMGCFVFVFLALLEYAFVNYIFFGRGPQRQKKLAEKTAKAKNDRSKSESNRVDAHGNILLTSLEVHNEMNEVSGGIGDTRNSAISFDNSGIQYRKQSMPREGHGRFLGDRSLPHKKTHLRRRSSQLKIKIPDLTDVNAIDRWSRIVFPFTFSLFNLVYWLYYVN

[3] = target: T3, GABA-A receptor; alpha-3/beta-3/gamma-2 (Homo sapiens, UniProt P18507+P28472+P34903); assay: Binding affinity towards human gamma-aminobutyric-acid A receptor alpha-3-beta-3-gamma-2 using [3H]Ro-151788 expressed in L(tk-) cells; assay type: cell-based
T3 sequence (P18507 whole entry): T2 sequence (P18507 whole entry)
T3 sequence (P28472 whole entry): T2 sequence (P28472 whole entry)
T3 sequence (P34903 whole entry): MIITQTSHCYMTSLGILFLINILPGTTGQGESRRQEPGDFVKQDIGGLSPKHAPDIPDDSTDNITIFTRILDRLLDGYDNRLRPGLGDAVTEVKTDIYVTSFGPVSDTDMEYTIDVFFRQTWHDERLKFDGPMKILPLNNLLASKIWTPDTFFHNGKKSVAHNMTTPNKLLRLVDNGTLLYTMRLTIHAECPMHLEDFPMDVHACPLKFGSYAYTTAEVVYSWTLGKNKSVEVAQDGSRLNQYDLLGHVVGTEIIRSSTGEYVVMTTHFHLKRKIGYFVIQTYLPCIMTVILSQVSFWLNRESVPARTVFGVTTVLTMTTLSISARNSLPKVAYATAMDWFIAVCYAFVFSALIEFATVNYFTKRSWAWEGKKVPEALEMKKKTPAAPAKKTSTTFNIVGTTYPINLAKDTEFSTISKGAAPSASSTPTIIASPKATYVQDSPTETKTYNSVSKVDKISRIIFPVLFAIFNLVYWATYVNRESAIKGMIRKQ

[4] = target: T4, GABA-A receptor; alpha-5/beta-3/gamma-2 (Homo sapiens) (UniProt P18507+P28472+P31644); assay: Percent change in electrophysiological response in Xenopus oocytes expressing Alpha-5-beta-3-gamma-2 GABA-A receptor; assay type: functional, cell-based; conditions: Oocyte; outline: as §1
[5] = target: T5, GABA-A receptor; alpha-5/beta-3/gamma-2 (Homo sapiens, UniProt P18507+P28472+P31644); assay: Binding affinity towards human alpha-5-beta-3-gamma-2 GABA-A receptor using [3H]Ro-151788 expressed in L(tk-) cells; assay type: cell-based
T5 sequence (P18507 whole entry): T2 sequence (P18507 whole entry)
T5 sequence (P28472 whole entry): T2 sequence (P28472 whole entry)
T5 sequence (P31644 whole entry): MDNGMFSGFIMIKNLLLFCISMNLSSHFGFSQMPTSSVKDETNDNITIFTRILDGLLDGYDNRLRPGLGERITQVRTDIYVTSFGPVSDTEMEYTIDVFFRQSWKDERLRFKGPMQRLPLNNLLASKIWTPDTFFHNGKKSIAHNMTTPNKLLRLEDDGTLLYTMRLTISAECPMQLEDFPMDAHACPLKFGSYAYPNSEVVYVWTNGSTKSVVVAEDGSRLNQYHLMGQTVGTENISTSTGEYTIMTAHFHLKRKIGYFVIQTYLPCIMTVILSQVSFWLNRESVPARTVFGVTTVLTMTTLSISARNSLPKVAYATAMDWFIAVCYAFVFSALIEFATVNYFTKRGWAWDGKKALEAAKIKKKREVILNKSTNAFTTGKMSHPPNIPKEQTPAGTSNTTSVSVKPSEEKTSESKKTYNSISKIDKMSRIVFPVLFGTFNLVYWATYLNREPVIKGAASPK

[6] = target: T6, GABA-A receptor; alpha-2/beta-3/gamma-2 (Homo sapiens, UniProt P18507+P28472+P47869); assay: Binding affinity towards human gamma-aminobutyric-acid A receptor alpha-2-beta-3-gamma-2 using [3H]Ro-151788 expressed in L(tk-) cells; assay type: cell-based
T6 sequence (P18507 whole entry): T2 sequence (P18507 whole entry)
T6 sequence (P28472 whole entry): T2 sequence (P28472 whole entry)
T6 sequence (P47869 whole entry): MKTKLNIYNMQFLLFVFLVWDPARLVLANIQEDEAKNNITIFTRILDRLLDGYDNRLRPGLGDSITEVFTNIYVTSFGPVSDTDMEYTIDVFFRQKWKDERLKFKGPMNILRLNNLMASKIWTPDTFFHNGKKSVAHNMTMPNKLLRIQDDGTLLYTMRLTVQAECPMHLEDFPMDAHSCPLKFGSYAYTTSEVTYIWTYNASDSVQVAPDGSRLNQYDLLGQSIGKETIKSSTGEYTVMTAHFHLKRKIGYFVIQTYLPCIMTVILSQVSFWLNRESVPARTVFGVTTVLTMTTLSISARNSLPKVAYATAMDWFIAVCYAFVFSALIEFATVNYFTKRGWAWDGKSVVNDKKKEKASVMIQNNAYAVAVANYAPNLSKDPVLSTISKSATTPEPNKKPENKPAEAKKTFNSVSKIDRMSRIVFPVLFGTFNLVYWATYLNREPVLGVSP

[7] = target: T7, GABA-A receptor; alpha-3/beta-3/gamma-2 (Homo sapiens) (UniProt P18507+P28472+P34903); assay: Percent change in electrophysiological response in Xenopus oocytes expressing Alpha3-beta3-gamma2 GABA-A receptor; assay type: functional, cell-based; conditions: Oocyte; outline: as §1
[8] = target: T8, GABA-A receptor; alpha-2/beta-3/gamma-2 (Homo sapiens) (UniProt P18507+P28472+P47869); assay: Percent change in electrophysiological response in Xenopus oocytes expressing Alpha2-beta3-gamma2 GABA-A receptor; assay type: functional, cell-based; conditions: Oocyte; outline: as §1
[9] = test system: Rattus norvegicus; assay: Tested for cognitive performance in rats in delayed matching-to-place version of water maze test at 0.3 mg/kg i.p.; Enhanced performance; assay type: functional, organism-based; parameters: dose 0.3 mg/kg
[10] = Oral bioavailability in rat; assay type: ADME, organism-based; conditions: in vivo
Outline: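 Male SD rats with jugular cannulas were fasted overnight and dosed either by tail-vein IV bolus or orally (n = 3 per route). Serial jugular blood samples were taken up to 8 h. Plasma was frozen at −20 °C, protein-precipitated with acetonitrile containing internal standard, and quantified by LC-MS/MS.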

[11] = target: T1, GABA-A receptor; alpha-1/beta-3/gamma-2 (Homo sapiens); assay: Percent maximum change in electrophysiological response in Xenopus oocytes expressing alpha-1-beta-3-gamma-2 GABA-A receptor; assay type: functional, cell-based; conditions: Oocyte; outline: as §1
[12] = target: T7, GABA-A receptor; alpha-3/beta-3/gamma-2 (Homo sapiens); assay: Percent maximum change in electrophysiological response in Xenopus oocytes expressing alpha-3-beta-3-gamma-2 GABA-A receptor; assay type: functional, cell-based; conditions: Oocyte; outline: as §1
[13] = target: T8, GABA-A receptor; alpha-2/beta-3/gamma-2 (Homo sapiens); assay: Percent maximum change in electrophysiological response in Xenopus oocytes expressing alpha-2-beta-3-gamma-2 GABA-A receptor; assay type: functional, cell-based; conditions: Oocyte; outline: as §1
[14] = target: T4, GABA-A receptor; alpha-5/beta-3/gamma-2 (Homo sapiens); assay: Percent maximum change in electrophysiological response in Xenopus oocytes expressing alpha-5-beta-3-gamma-2 GABA-A receptor; assay type: functional, cell-based; conditions: Oocyte; outline: as §1

SMILES | Efficacy [1] [%] | Ki [2] [nM] | Ki [3] [nM] | Efficacy [4] [%] | Ki [5] [nM] | Ki [6] [nM] | Efficacy [7] [%] | Efficacy [8] [%] | Activity [9] | bioavailability [10] [%] | Efficacy [11] [%] | Efficacy [12] [%] | Efficacy [13] [%] | Efficacy [14] [%]
Cc1noc(-c2nnc3c4c(c(OCc5ccccc5Br)nn23)C2CCC4CC2)n1 | -12 | 58.5 | 6.2 | -42 | 1 | 16.5 | 12 | -18 | – | – | – | – | – | –
CC1(C)CC(=O)c2c(SCCO)sc(-c3nccs3)c2C1 | – | – | – | – | – | – | – | – | Active | – | – | – | – | –
Cc1cccc(COc2nn3c(-c4cc(C)on4)nnc3c3c2C2CCC3CC2)n1 | 21 | – | – | -29 | – | – | -1 | 14 | – | 3 | – | – | – | –
Cc1cccc(COc2nn3c(-c4ccccc4)nnc3c3ccccc23)n1 | 0.7 | 1.9 | 0.33 | 11 | 1.3 | 1 | -8.3 | -3.8 | – | – | – | – | – | –
CCOC(=O)c1ncn2c1[C@@H]1CCCN1C(=O)c1cc(OC)ccc1-2 | -12 | – | – | -12 | – | – | -3 | -17 | – | – | -18 | -11 | -26 | -21
Cc1cccc(COc2nn3c(-c4ccccc4)nnc3c3c2C2CCC3CC2)n1 | 53 | 122 | 23.7 | 14 | 3 | 44.5 | 44 | 35 | – | – | – | – | – | –
Cc1cccc(COc2nn3c(-c4nc(C)no4)nnc3c3c2C2CCC3CC2)n1 | -15 | 75.7 | 11 | -35 | 1.4 | – | -21 | -10 | – | < 1 | – | – | – | –
Cc1cccc(COc2nn3c(-c4cnccn4)nnc3c3c2C2CCC3CC2)n1 | 12 | 84 | 10.6 | -9 | 1.8 | 28.4 | 19 | 8 | – | – | – | – | – | –
